Results reported in article PMC9064382 (RSC Advances, 2019).
pIC50: −log10 of the molar value.

Columns and labels:
Format in all cases: in vitro ADME
[1] = molecular target: T1, hOATP1B3 (Homo sapiens, UniProt Q9NPD5)
T1 sequence (Q9NPD5 1-702): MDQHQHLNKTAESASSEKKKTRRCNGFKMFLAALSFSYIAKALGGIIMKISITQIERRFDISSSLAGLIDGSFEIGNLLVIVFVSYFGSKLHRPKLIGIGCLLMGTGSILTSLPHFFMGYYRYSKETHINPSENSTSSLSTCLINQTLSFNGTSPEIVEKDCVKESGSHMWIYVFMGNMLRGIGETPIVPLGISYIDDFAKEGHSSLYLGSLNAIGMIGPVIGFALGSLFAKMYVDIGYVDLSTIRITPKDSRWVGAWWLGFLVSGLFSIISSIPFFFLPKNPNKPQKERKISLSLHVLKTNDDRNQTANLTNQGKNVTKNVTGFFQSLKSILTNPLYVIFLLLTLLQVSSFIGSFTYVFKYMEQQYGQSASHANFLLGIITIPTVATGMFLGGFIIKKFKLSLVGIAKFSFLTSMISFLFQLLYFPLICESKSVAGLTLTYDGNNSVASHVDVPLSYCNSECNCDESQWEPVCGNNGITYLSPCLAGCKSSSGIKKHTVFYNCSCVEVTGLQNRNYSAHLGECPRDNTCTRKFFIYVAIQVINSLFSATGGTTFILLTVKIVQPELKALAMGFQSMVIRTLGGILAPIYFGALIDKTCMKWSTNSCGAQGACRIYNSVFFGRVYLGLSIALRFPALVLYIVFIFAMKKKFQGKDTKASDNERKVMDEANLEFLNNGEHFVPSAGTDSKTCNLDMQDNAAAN

[2] = molecular target: T2, hOATP2B1 (Homo sapiens, UniProt O94956)
T2 sequence (O94956 1-709): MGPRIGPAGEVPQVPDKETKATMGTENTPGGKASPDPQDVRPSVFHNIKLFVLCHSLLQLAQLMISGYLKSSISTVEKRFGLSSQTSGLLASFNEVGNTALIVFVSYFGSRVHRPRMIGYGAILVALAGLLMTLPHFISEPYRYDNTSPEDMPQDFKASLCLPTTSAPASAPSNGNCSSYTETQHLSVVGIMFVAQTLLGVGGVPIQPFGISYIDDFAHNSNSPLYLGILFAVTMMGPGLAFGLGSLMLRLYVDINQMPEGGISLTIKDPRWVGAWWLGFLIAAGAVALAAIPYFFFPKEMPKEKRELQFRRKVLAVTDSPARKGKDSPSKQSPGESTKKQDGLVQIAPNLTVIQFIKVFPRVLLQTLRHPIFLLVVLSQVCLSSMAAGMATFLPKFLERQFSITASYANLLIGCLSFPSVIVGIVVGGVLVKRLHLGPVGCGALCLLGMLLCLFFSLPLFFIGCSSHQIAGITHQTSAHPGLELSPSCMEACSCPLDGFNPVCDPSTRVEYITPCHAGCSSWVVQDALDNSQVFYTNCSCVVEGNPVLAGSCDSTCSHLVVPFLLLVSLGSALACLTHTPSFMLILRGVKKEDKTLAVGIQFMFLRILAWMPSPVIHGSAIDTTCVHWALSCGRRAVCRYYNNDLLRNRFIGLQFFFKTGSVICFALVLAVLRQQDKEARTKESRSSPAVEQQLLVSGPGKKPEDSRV
Outline: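 Transfected and mock cells were incubated 2 min at 37 °C with 200 nmol L−1 3H-ES plus test compound. The screen used a single 100 μmol L−1 concentration with reference inhibitors as positive controls, giving an inhibition rate (n = 3, mean ± sd). […] DMSO was <0.2%. Cells were stopped with cold DPBS, rinsed three times, lysed in 0.1 mol L−1 NaOH and counted by scintillation (dpm).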

[3] = molecular target: T3, hOCT1 (Homo sapiens, UniProt O15245); experiment: Inhibition of 14C-TEA uptake in hOCT1-transfected cells by liquorice ingredients; conditions: read-out: IC50 on hOCT1; 14C-TEA probe, 5 min
T3 sequence (O15245 1-554): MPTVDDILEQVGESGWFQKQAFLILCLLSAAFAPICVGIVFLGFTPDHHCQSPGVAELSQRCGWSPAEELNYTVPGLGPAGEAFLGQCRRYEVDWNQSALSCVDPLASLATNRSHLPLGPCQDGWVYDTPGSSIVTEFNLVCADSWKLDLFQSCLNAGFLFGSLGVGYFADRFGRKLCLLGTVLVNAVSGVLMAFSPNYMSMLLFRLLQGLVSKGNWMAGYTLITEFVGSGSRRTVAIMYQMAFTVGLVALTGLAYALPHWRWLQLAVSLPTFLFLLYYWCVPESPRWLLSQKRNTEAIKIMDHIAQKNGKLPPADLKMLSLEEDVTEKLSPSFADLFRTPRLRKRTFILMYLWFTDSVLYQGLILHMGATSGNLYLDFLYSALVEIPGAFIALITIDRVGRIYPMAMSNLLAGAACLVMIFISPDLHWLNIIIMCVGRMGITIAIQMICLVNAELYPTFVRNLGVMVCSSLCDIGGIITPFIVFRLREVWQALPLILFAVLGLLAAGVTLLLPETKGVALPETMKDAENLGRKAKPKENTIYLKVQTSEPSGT
Outline: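 Transfected and mock cells were seeded at 2 × 10^5/well and grown 48 h. They were then exposed at 37 °C to test compound at 1, 3, 10, 30 and 100 μmol L−1 (DMSO <0.2%) with either 5 μmol L−1 14C-PAH for 2 min (hOAT1) or 5 μmol L−1 14C-TEA for 5 min (hOCT1). Uptake was stopped with cold DPBS and three rinses, cells lysed in 0.1 mol L−1 NaOH, counted by liquid scintillation (dpm), and IC50 calculated.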

In the case of `C=CC(C)(C)c1cc(/C=C/C(=O)c2ccc(O)cc2)c(OC)cc1O` [licochalcone A], the pIC50 ([1]; read-out: IC50 on hOATP1B3, 3H-ES probe, 2 min) was 5.72, the “inhibition of hOATP1B3” value ([1]; screening at 100 μm) was “strong inhibitors” and the pIC50 ([2]; read-out: IC50 on hOATP2B1, 3H-ES probe, 2 min) was 5.96. The “inhibition of hOATP2B1” value ([2]; screening at 100 μm) was “strong inhibitors” and the pIC50 [3] was 4.85.
